From ChEMBL document CHEMBL1146603, “Use of a pharmacophore model to discover a new class of influenza endonuclease inhibitors” (J Med Chem, 2003)

Tests used:
[1] = target: Polymerase acidic protein (Influenza A virus (A/Puerto Rico/8/1934(H1N1)), UniProt P03433); experiment: Inhibitory concentration against cap-dependent endonuclease activity of influenza virus RNP; assay type: functional, unidentified influenza virus
How it was run: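 Gel-based cap-dependent endonuclease assay. 1 nM influenza RNP was incubated with 0.1 nM cap-labeled 20-mer G20 RNA in 50 mM Tris-HCl pH 8 with 1 mM MgCl₂, 20 mM KCl, 1 U/μL RNase inhibitor and 0.3% Triton X-100, for 5 min at 31 °C. Cleavage products were resolved on polyacrylamide gels and quantified by phosphorimager. IC50 came from dose–response curves.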

[2] = target: Polymerase acidic protein (Influenza A virus (A/Puerto Rico/8/1934(H1N1)), UniProt P03433); experiment: Inhibitory concentration against cap-dependent endonuclease activity of influenza A/PR/8/34 RNP; assay type: functional
How it was run: (§1)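 Cap-dependent transcription run on a filter plate. 10 nM RNP purified from A/PR/8/34 or B/Lee/40 virus was mixed with 0.01 mg/mL AMV RNA, 50 μM GTP, 50 μM CTP, 500 μM ATP and 5 μM [radiolabeled] UTP. Buffer was 50 mM Tris-HCl pH 8 with 100 mM KCl, 5 mM MgCl₂, 10% DMSO, 5 mM DTT and 0.2 mg/mL BSA. Incubation was 90 min at 31 °C. TCA-precipitated RNA was scintillation-counted. IC50 came from dose–response curves.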

[3] = test system: unidentified influenza virus; experiment: Effective concentration against influenza virus in MDCK cells; assay type: functional, organism-based
How it was run: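 Antiviral dose–response read as protection of MDCK cells from influenza virus-induced cell death.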

[4] = target: Polymerase acidic protein (Influenza B virus (strain B/Lee/1940), UniProt Q9QLI9); experiment: Inhibitory concentration against cap-dependent endonuclease activity of influenza B/Lee/40 RNP; assay type: functional; how it was run: as §1
Sequence of Polymerase acidic protein (Q9QLI9 whole entry): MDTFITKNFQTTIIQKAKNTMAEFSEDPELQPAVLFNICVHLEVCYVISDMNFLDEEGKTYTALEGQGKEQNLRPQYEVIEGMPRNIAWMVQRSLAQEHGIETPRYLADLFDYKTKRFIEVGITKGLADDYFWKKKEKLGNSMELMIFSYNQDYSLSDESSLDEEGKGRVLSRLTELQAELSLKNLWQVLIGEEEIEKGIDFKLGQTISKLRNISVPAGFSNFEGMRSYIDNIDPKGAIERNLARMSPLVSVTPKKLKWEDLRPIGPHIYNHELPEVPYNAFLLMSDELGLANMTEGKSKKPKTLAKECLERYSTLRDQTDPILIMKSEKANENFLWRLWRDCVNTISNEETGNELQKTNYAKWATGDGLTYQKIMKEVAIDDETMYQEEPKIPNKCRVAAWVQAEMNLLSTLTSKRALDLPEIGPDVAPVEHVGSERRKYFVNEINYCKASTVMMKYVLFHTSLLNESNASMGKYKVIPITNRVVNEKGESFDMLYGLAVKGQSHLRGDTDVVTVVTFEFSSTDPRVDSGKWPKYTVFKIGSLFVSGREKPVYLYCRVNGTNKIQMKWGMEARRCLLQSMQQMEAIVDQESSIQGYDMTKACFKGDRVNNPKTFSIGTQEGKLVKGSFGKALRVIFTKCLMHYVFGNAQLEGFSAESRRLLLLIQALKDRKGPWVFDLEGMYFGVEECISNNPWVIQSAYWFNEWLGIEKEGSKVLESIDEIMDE

[5] = target: Polymerase acidic protein (Influenza A virus (A/Puerto Rico/8/1934(H1N1))) (UniProt P03433); experiment: Percent inhibition of cap-dependent endonuclease activity of influenza virus RNP at 100 uM; assay type: functional; conditions: unidentified influenza virus

SMILES	IC50 [1] [µM]	IC50 [2] [µM]	further results
CC(C)/C=C1\N=C(CC(C)C)C(=O)N(O)C1=O	5.5		
O=C(Nc1ccccc1)Nc1ccc2c(C(=O)c3ccccc3)c(O)n(O)c2c1		29	
CCC(=O)c1c(O)n(O)c2cc(NC(=O)Nc3cccc(C(=O)O)c3)ccc12		10	
CCC(=O)c1c(O)n(O)c2cc(NC(=O)Nc3ccccc3)ccc12		40	
COCON1C(=O)C(CC(C)C)=N/C(=C\C(C)C)C1=O	> 355		
O=C(Nc1cccc(C(=O)O)c1)Nc1ccc2c(C(=O)c3ccccc3)c(O)n(O)c2c1		3	EC50 [3]: > 100 µM; IC50 [4]: 6 µM
Cc1cc(C(=O)Nc2ccc3c(C(=O)c4ccccc4)c(O)n(O)c3c2)no1		9.5	EC50 [3]: > 100 µM
O=c1[nH]c2nccnc2c(=O)n1O	95		
O=C(Nc1ccc2c(C(=O)c3ccccc3)c(O)n(O)c2c1)NC1CCCCC1		50	
CCc1cc(OC)c(OC)c(C(=O)NC[C@@H]2CCCN2CC)c1OC		32	
CCC(=O)c1c(O)n(O)c2cc(NC(=O)Nc3ccc(Cl)cc3)ccc12		38	
CC(=O)c1c(O)n(O)c2cc(NC(=O)c3cnc4ccccc4n3)ccc12		11	
O=C(/C=C/c1ccccc1Cl)Nc1ccc2c(C(=O)c3ccccc3)c(O)n(O)c2c1		9.5	EC50 [3]: > 30 µM; IC50 [4]: 26 µM
O=C1CCc2ccccc2C(=O)N1O	> 1000		
O=C(Nc1ccc2c(C(=O)c3ccccc3)c(O)n(O)c2c1)c1cnc2ccccc2n1		17	
NN1C(=O)Cc2ccccc2C1=O	800		
O=C(c1ccccc1)c1c(O)n(O)c2cc(NC(=O)C3CCCCC3)ccc12		18	
O=C1c2ccccc2C(=O)N1O	> 500		
O=C(Nc1ccc2c(C(=O)c3ccccc3)c(O)n(O)c2c1)c1ccc2ccccc2c1		8	EC50 [3]: > 40 µM; IC50 [4]: 29 µM
CC(=O)c1c(O)n(O)c2cc(NC(=O)/C=C/c3ccccc3Cl)ccc12		26	

SMILES	IC50 [1] [µM]	IC50 [2] [µM]	further results
CCC(=O)c1c(O)n(O)c2cc(NC(=O)c3cnc4ccccc4n3)ccc12		10	
CCC(=O)c1c(O)n(O)c2cc(NC(=O)/C=C/c3ccccc3Cl)ccc12		8	
CCC(=O)c1c(O)n(O)c2cc(NC(=O)c3ccc(Cl)cc3Cl)ccc12		45	
CC(C)CC1=N/C(=C\c2ccc(F)cc2)C(=O)NC1=O	> 365		
CC(=O)c1c(O)n(O)c2cc(NC(=O)c3cccs3)ccc12		40	
O=c1c2nccnc2ncn1O	> 500		
O=C(Nc1ccc2c(C(=O)c3ccccc3)c(O)n(O)c2c1)c1ccccc1		10	EC50 [3]: > 90 µM; IC50 [4]: 56 µM
O=C1Cc2ccccc2CC(=O)N1O	> 1000		
O=C1Cc2ccccc2CN1O	100		inhibition [5]: 25%
O=C(c1ccccc1)c1c(O)n(O)c2cc(NS(=O)(=O)c3cccs3)ccc12		48	
CON1C(=O)Cc2ccccc2C1=O	710		
CCC(=O)c1c(O)n(O)c2cc(NC(=O)c3cccs3)ccc12		35	
O=C(Nc1ccc2c(C(=O)c3ccccc3)c(O)n(O)c2c1)c1cccs1		20	
CC(=O)c1c(O)n(O)c2cc(NC(=O)Nc3cccc(C(=O)O)c3)ccc12		14	
CCC(=O)c1c(O)n(O)c2cc(NC(=O)Nc3ccccc3Cl)ccc12		50	
CC(=O)c1c(O)n(O)c2cc(NC(=O)c3ccc4ccccc4c3)ccc12		9	EC50 [3]: 21 µM; IC50 [4]: 18 µM
O=C(NO)c1ccccc1 [BENZOHYDROXAMATE]	> 500		
O=C(O)C(=O)/C=C(\O)c1ccc(C2CCCCC2)cc1	5		
O=C(Nc1ccc2c(C(=O)c3ccccc3)c(O)n(O)c2c1)c1ccc(Cl)cc1Cl		38	
